# ChEMBL document CHEMBL4396943, “The tetrahydroxanthone-dimer phomoxanthone A is a strong inducer of apoptosis in cisplatin-resistant solid cancer cells” (Bioorg Med Chem, 2019)
# Active and inactive are the calls of the source. No cut-off for these calls is given here.
# Experiments:
# [1] = system: A2780cisR; test: Induction of apoptosis in human A2780cisR cells assessed as decrease in mitochondrial membrane potential at 1 uM incubated for 24 hrs by TMRE staining based flow cytometry; assay type: functional, cell-based
# Method in brief: (§1)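 Cells seeded overnight; complete medium swapped for FBS-free medium just before treatment to avoid TMRE ester cleavage. Exposure to PXA for 1 h, 2 h or 24 h. TMRE staining 20 min, cells collected by trypsinisation, ΔΨm read by flow cytometry. Medium served as negative control, 20 µM CCCP as positive control. Mean ± SEM reported.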
# [2] = system: KYSE-510; test: Antiproliferative activity against human cisplatin resistant KYSE-510 cells assessed as reduction in cell viability incubated for 72 hrs by MTT assay; assay type: functional, cell-based; conditions: KYSE-510, 72 h
# Method in brief: (§2)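 Cells seeded overnight in 96-well plates, then exposed to increasing concentrations (compound dissolved in DMSO, diluted in medium) for the stated time. MTT (5 mg/ml in PBS) added for 15 min, formazan dissolved in DMSO, absorbance read at 544 nm minus 690 nm background. IC50 = concentration giving 50% signal decrease. At least three independent experiments in triplicate.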
# [3] = system: KYSE-510; test: Potency index, ratio of cisplatin IC50 to compound IC50 for antiproliferative activity in human KYSE-510 cells assessed as reduction in cell viability incubated for 72 hrs by MTT assay; assay type: functional
# Method in brief: (§3)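 Cells seeded in 96-well plates overnight, exposed 72 h to increasing concentrations. MTT (5 mg/ml) added for 15 min, formazan dissolved in DMSO, absorbance read at 544 nm with 690 nm background subtracted. IC50 is the concentration reducing signal by 50%. Three independent experiments in triplicate. CisR sublines made by weekly intermittent cisplatin exposure for 24–30 weeks.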
# [4] = system: A2780; test: Ratio of IC50 for antiproliferative activity in human A2780 cells assessed as reduction in cell viability incubated for 24 hrs by MTT assay to IC50 for antiproliferative activity in human A2780 cells assessed as reduction in cell viability incubated for 72 hrs by MTT assay; assay type: functional
# Method in brief: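 MTT assay as for the viability IC50s (overnight seeding, MTT 15 min, DMSO solubilisation, 544/690 nm), with PXA incubation for 24 h versus 72 h. IC50 is the concentration giving a 50% signal decrease. At least three independent experiments.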
# [5] = system: A2780cisR; test: Antiproliferative activity against human A2780cisR cells assessed as reduction in cell viability incubated for 72 hrs by MTT assay; assay type: functional, cell-based; method in brief: as §2
# [6] = system: A2780; test: Induction of apoptosis in human A2780 cells assessed as accumulation in subG1 phase at 1 uM incubated for 24 hrs by propidium iodide staining based flow cytometry (reference value: 10%); assay type: functional
# Method in brief: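 Cells plated in 24-well plates (about 100,000/well) for one day, then treated 24 h. Where used, caspase inhibitor Q-VD-OPh (20 µM) was added 1 h before. Cells lysed in hypotonic buffer (0.1% sodium citrate, 0.1% Triton X-100, 100 µg/ml propidium iodide) overnight at 4 °C in the dark. Sub-G1 fraction read by flow cytometry. Medium control, cisplatin positive control.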
# [7] = system: A2780; test: Cell cycle arrest in human A2780 cells assessed as accumulation at G1 phase at 10 uM incubated for 24 hrs by propidium iodide staining based flow cytometry (reference value: 61.8%); assay type: functional
# Method in brief: (§4)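 After 24 h exposure, cells washed in ice-cold PBS. About 2 million cells fixed in cold 70% ethanol at −20 °C for at least 24 h. Stained with 0.1% Triton X-100, 200 µg/ml RNase A and 20 µg/ml propidium iodide in PBS, 15 min at 37 °C in the dark. DNA content read by flow cytometry with doublet discrimination. Medium as untreated control, paclitaxel as G2/M control. Three independent experiments.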
# [8] = system: A2780; test: Potency index, ratio of cisplatin IC50 to compound IC50 for antiproliferative activity in human A2780 cells assessed as reduction in cell viability incubated for 72 hrs by MTT assay; assay type: functional; method in brief: as §3
# [9] = system: K562; test: Antiproliferative activity against human K562 cells assessed as reduction in cell viability incubated for 72 hrs by MTT assay; assay type: functional, cell-based; conditions: K562, 72 h; method in brief: as §2
# [10] = system: J82; test: Antiproliferative activity against human cisplatin resistant J82 cells assessed as reduction in cell viability incubated for 72 hrs by MTT assay; assay type: functional, cell-based; conditions: J82, 72 h; method in brief: as §2
# [11] = system: CAL-27; test: Antiproliferative activity against human CAL27 cells assessed as reduction in cell viability incubated for 72 hrs by MTT assay; assay type: functional, cell-based; conditions: CAL-27, 72 h; method in brief: as §2
# [12] = system: A2780; test: Induction of apoptosis in human A2780 cells assessed as depolarization of mitochondrial membrane potential at 1 uM incubated for 2 hrs by TMRE staining based flow cytometry; assay type: functional; method in brief: as §1
# [13] = system: A2780; test: Induction of apoptosis in human A2780 cells assessed as depolarization of mitochondrial membrane potential at 1 uM by TMRE staining based flow cytometry; assay type: functional, cell-based; conditions: TDE = time-dependent effect
# Method in brief: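 Cells seeded overnight; medium switched to FBS-free just before treatment to avoid TMRE ester cleavage. Exposure 1 h, 2 h or 24 h, then TMRE staining for 20 min. Cells trypsinized, centrifuged at 4 °C and read by flow cytometry. Medium as negative control, 20 µM CCCP as positive control. […]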
# [14] = system: A2780cisR; test: Induction of apoptosis in human A2780cisR cells assessed as depolarization of mitochondrial membrane potential incubated for 2 hrs by TMRE staining based flow cytometry; assay type: functional, cell-based; method in brief: as §1
# [15] = system: A2780cisR; test: Induction of apoptosis in human A2780cisR cells assessed as depolarization of mitochondrial membrane potential at 1 uM incubated for 1 hr by TMRE staining based flow cytometry; assay type: functional; method in brief: as §1
# [16] = system: J82; test: Antiproliferative activity against human J82 cells assessed as reduction in cell viability incubated for 72 hrs by MTT assay; assay type: functional, cell-based; conditions: J82, 72 h; method in brief: as §2
# [17] = system: CAL-27; test: Potency index, ratio of cisplatin IC50 to compound IC50 for antiproliferative activity in human CAL27 cells assessed as reduction in cell viability incubated for 72 hrs by MTT assay; assay type: functional; method in brief: as §3
# [18] = system: A2780; test: Induction of apoptosis in human A2780 cells assessed as plasma membrane damage at 1 to 10 uM incubated for 24 hrs by propidium iodide staining based flow cytometry; assay type: functional, cell-based
# Method in brief: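 Cells exposed to PXA for 24 h, trypsinised, pelleted at 4 °C, stained with 100 µg/ml propidium iodide, diluted in sheath fluid and read by flow cytometry. Positive control was 0.2% Triton X-100 (20 min). Three experiments, mean ± SEM.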
# [19] = system: MDA-MB-231; test: Antiproliferative activity against cisplatin-resistant human MDA-MB-231 cells assessed as reduction in cell viability incubated for 72 hrs by MTT assay; assay type: functional, cell-based; conditions: MDA-MB-231, 72 h; method in brief: as §2
# [20] = system: MDA-MB-231; test: Antiproliferative activity against human MDA-MB-231 cells assessed as reduction in cell viability incubated for 72 hrs by MTT assay; assay type: functional, cell-based; conditions: MDA-MB-231, 72 h; method in brief: as §2
# [21] = system: A2780cisR; test: Cell cycle arrest in human A2780cisR cells assessed as accumulation at G1 phase incubated for 24 hrs by propidium iodide staining based flow cytometry; assay type: functional; method in brief: as §4
# [22] = system: K562; test: Potency index, ratio of cisplatin IC50 to compound IC50 for antiproliferative activity in human K562 cells assessed as reduction in cell viability incubated for 72 hrs by MTT assay; assay type: functional; method in brief: as §3
smiles,measurement,setting,value
CC(=O)OC[C@]12Oc3c(-c4ccc(O)c5c4O[C@@]4(COC(C)=O)C(=C(O)C[C@@H](C)[C@H]4OC(C)=O)C5=O)ccc(O)c3C(=O)C1=C(O)C[C@@H](C)[C@H]2OC(C)=O [PHOMOXANTHONE A],Activity,[1],Active
same,IC50,[2],0.79 µM
same,Ratio IC50,[3],2 - 10
same,Ratio IC50,[4],2.5
same,IC50,[5]; read-out: IC50,1.37 to 1.38 µM
same,IC50,[5]; read-out: pIC50 (converted),1.38 µM
same,Activity,[6],42%
same,Activity,[7],78.9%
same,Ratio IC50,[8],7
same,IC50,[9],1.86 µM
same,IC50,[10],2.04 µM
same,IC50,[11],5.25 µM
same,Activity,[12],50%
same,Activity,[13],Tde
same,Activity,[14],Dose-dependent effect
same,IC50,[14],0.86 µM
same,Activity,[15],73%
same,IC50,[16],3.23 µM
same,Ratio IC50,[17],2 - 10
same,Activity,[18],inactive
same,IC50,[19],4.37 µM
same,IC50,[20],3.7 µM
same,Activity,[21],Dose-dependent effect
same,Ratio IC50,[22],5
